Screening data from PubChem BioAssay.
NF-kB neuron act: activators of NF-kB expression in neurons, primary screen, cell-based, HTS; human neuronal cells, NF-kB reporter expression; stronger effect = higher value; fold change at 12.5 µM; 190,000 tested, 1.6% active; AID 1239, 2008; in the data active means fold change above about 3.3
FLuc act counter: FLuc activators, initial screening, artefact control for FLuc-dependent activation tests, biochemical, ATPlite luminescence | activation factor at 10 µM | ATPlite luciferase biochemical, 10 min; 0 = ATP-free wells, 1 = DMSO control | 200,000 tested, under 10 active;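 active means luciferase activation factor, scaled between plate controls, of at least 2 with compound at 10 µM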
Target sequence (P08659 whole entry, looked up): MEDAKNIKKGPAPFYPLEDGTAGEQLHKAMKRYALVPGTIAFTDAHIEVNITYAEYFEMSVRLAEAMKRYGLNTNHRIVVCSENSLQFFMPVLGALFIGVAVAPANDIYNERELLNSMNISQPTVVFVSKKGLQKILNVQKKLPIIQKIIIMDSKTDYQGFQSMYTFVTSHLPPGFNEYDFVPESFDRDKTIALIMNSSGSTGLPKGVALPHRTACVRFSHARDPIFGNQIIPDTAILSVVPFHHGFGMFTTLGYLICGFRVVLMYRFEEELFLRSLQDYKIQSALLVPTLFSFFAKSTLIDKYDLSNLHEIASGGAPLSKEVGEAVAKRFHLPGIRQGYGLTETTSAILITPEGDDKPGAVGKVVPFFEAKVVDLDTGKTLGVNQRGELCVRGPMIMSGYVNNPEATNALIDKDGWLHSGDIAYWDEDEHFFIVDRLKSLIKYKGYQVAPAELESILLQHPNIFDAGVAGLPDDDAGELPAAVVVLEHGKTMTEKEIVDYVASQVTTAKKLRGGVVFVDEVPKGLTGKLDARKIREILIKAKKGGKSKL
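assay system = Luciferase/luciferin detection reagent, cell-free biochemical luciferase assay | also added = ATP substrate | times = 10 min post-reagent at room temperature | measured by = luminescence from luciferase reaction | measure = luciferase activation, seen as luminescence increase over controls | benchmarks = low control with PBS replacing ATP, high control enzyme plus ATP without compound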
C8 TRAIL sens: viability loss with TRAIL in NB7+C8 cells, primary screen, TRAIL sensitizer project, cell-based, ATPlite luminescence; 360,000 tested, 1% active; inhibition (viability loss, TRAIL sensitization), % at 10 µM;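 active means compounds causing at least 50% loss of cell viability in the single-dose screen, relative to plate controls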
PPC-1+TRAIL kill: compounds killing PPC-1 cancer cells with TRAIL present, primary screen, TRAIL potentiator project, ATPLite luminescence, uHTS | PPC-1 cells + TRAIL, ATPLite viability luminescence | cell killing (% activity), % at 4 µM or 5 µM | 220,000 tested, 0.41% active;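 active means cell killing above 50% in the first pass at 4 µM, then a duplicate retest at 5 µM averaging 50% or more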;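 further: plate controls were cells with TRAIL plus DMSO for no effect and medium-only wells lacking cells for full effect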
APP 5'UTR act: activators of APP 5'UTR luciferase reporter, primary screen, SH-SY5Y cells; SH-SY5Y APP 5'UTR luciferase reporter, luminescence; zero percent = DMSO vehicle wells; activation, % at 2 µM; 190,000 tested, 1% active;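 active means activation above a set limit, based on mean plus 3 SD of controls, cut at about 140% in these data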
FLuc inhib CS: firefly luciferase enzyme inhibitors, primary screen, artefact control for luciferase-based inhibitor screens, biochemical, luminescence, ATPLite | Luciferin 4-monooxygenase (Photinus pyralis), P08659 | 10 min | inhibition, % at 10 µM | 200,000 tested, 1.5% active;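 active means inhibition above about 50% when tested at 10 µM, limit read from the data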
PPC-1 tox: cytotoxicity in PPC-1 cells, confirmation, cytotoxicity control for TRAIL apoptosis potentiator project, cell-based, ATP content luminescence | shares compounds with PPC-1+TRAIL kill | PPC-1 viability, ATPlite luminescence, overnight | cytotoxicity, % at 5 µM | 1,200 tested, 50% active | AID 1447, 2008;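 active means reconfirmed compounds whose average cytotoxicity reaches 50% or more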;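 further: 0% = DMSO-treated cells and 100% = wells holding medium but no cells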
* = called active by the depositor; . = no result given. This is a sample that favours compounds with a hit; in the whole collection about 2.2% have one here.

SMILES | NF-kB neuron act | FLuc act counter | C8 TRAIL sens | PPC-1+TRAIL kill | APP 5'UTR act | FLuc inhib CS | PPC-1 tox
CCCOc1ccc(C(=O)C(c2ccccc2)N2CCOCC2)cc1 (stereo unspecified) | 1.18 | 1 | -11.4 | 0.2 | -3.9 | -1.9 | 14.0
c1ccc(Nc2ncnc3c2oc2ccccc23)cc1 | 2.19 | 0.9 | 18.5 | 4.7 | 50.5 | 7.0 | 1.3
O=S(=O)(c1ccc(F)cc1)n1ccc(-c2cccc(OCc3ccc(Cl)cc3Cl)c2)n1 | 1.29 | 1 | 1.5 | 1.4 | -4.7 | -4.7 | .
C/C(=N\Nc1nc2ccccc2[nH]1)c1ccc2c(c1)OCO2 | 1.25 | 0.7 | 21.1 | 4.0 | 36.2 | 32.3 | .
Cc1ccc(/C=C2\Sc3ccccc3C2=O)s1 | 5.52* | 0.1 | 8.1 | 10.8 | 28.2 | 87.3* | .
COc1ccc2cc3cc(C(=O)N4CCN(C5CCCCC5)CC4)oc3nc2c1 | . | . | 11.7 | . | . | . | .
COC(=O)c1ccc(OCCOc2ccccc2)cc1 | 2.15 | 1 | 4.2 | 14.8 | 34.1 | -0.4 | .
CC(=O)Nc1ccc(-c2nc3cc(Cl)ccc3o2)cc1 | . | . | 8.3 | . | . | . | .
CSc1ccc(/C=C/C(=O)Nc2ccccc2)cc1 | 6.28* | 0.2 | 58.1* | 64.2* | 210.3* | 82.9* | 66.4*
COC(=O)c1ccc(COC(=O)CCc2nc(-c3ccccc3)c(-c3ccccc3)o2)cc1 | 0.8 | 1 | -10.3 | -10.6 | 15.5 | -2.7 | .
CC(C)c1ccc(-c2nc3ccccc3s2)cc1 | . | . | 93.3* | 91.1* | . | . | 92.0*
CSc1ccccc1C(=O)Nc1ncc(C)s1 | 1.22 | 1 | 14.6 | -9.7 | -8.4 | -2.3 | .
O=C(NCCC(=O)N1CCN(C(=O)c2ccco2)CC1)c1ccc(Br)cc1 | . | . | 0.9 | . | . | . | .
Cc1ccc(S(=O)(=O)Nc2ccc(-c3cn4ccc(C)cc4n3)cc2)cc1 | 1.21 | 1 | 5.6 | -18.1 | -0.1 | 1.8 | .
COc1cc(SC)ccc1C(=O)Nc1ccc2c(c1)OCO2 | 7.57* | 0.3 | 37.7 | 42.2 | 169.5* | 72.4* | 39.6
CCN(Cc1ccncc1)C(=O)c1ccc(Br)o1 | . | . | -8.2 | . | . | . | .
CCN(CC)S(=O)(=O)c1ccc(N/N=C/c2ccc(O)cc2O)nc1 | 1.27 | 1 | 17.9 | 52.5* | -80.9 | -0.5 | .
Cc1cc(N2CCCC2)nc2ccccc12 | 1.19 | 1.1 | 2.2 | -20.8 | 0.2 | -5.3 | .
COc1ccc(-c2cc3nc4n(c(=O)c3s2)CCCCC4)cc1 | . | . | 27.4 | 31.2 | . | . | .
COc1ccc(Nc2c(C3CC3)nc3nc(C)cc(C)n23)cc1 | . | . | 4.6 | . | . | . | .
CCOc1ccc(CC(=O)NCC2(N3CCCCC3)CCCCC2)cc1 | 0.87 | 1 | -16.4 | -4.1 | 12.5 | -4.7 | .
C/C(=N\Nc1cccc2cccnc12)c1ccc[nH]1 | 1.27 | 0.1 | 41.1 | 49.8 | 206.2* | 86.2* | 48.6
O=C(CN1CCN(Cc2ccccc2Cl)CC1)N/N=C/c1ccco1 | . | . | -3.7 | -1.3 | . | . | .
CSc1cc(C)n(-c2ccccc2)c(=S)c1C(C)=O | 1.11 | 1.1 | 19.6 | -5.0 | -7.4 | -6.1 | -6.0
Cc1noc(C)c1S(=O)(=O)NCc1ccc(CN(C)C)cc1 | . | . | -8.3 | . | . | . | .
SMILES | NF-kB neuron act | FLuc act counter | C8 TRAIL sens | PPC-1+TRAIL kill | APP 5'UTR act | FLuc inhib CS | PPC-1 tox
O=C(N/N=C/c1cccnc1)c1ccc2c(c1)OCCO2 | 1.21 | 0.1 | 81.2* | 54.8* | 38.7 | 91.0* | 58.8*
c1ccc(C2Oc3ccccc3C3CC(c4cccs4)=NN32)cc1 (stereo unspecified) | 1.77 | 1 | -2.9 | 15.0 | 1.2 | 2.9 | .
COc1cccc(-c2nnc(Nc3nc4c(F)cccc4s3)o2)c1 | 2.27 | 0.1 | 71.0* | 44.2 | 49.1 | 87.8* | 48.4
O=C(Nc1ccc2[nH]ncc2c1)c1ccccc1 | . | . | 37.3 | . | . | . | .
COc1cccc(OC)c1C(=O)Nc1cccc(-c2nc3ccccc3[nH]2)c1 | 0.96 | 0.7 | 18.6 | 23.1 | 17.2 | 25.7 | .
COc1cccc(-c2nc3ccccc3s2)c1O | 6.44* | 0.1 | 73.4* | 61.3* | 212.0* | 86.6* | 64.2*
COc1ccc(-c2cn3c4c(sc3n2)CCCC4)cc1 | 7.36* | 0.1 | 79.4* | 76.0* | 129.8 | 91.1* | 73.8*
C=CCN(CC=C)c1cnn(-c2nc3ccccc3[nH]2)c(=O)c1Cl | 2.76 | 0.5 | 66.2* | 15.8 | 141.6* | 51.4* | .
COc1ccc(-c2csc(C(C)(NC(C)=O)c3ccccc3)n2)cn1 (stereo unspecified) | . | . | -7.3 | . | . | . | .
CCOC(=O)c1[nH]c(C)c(CC(C)C)c1C | 1.05 | 1 | -8.7 | 16.1 | -13.9 | -0.7 | .
CC[C@@]1(O)C(=O)OCc2c1cc1n(c2=O)Cc2cc3c(N)cccc3nc2-1 | . | . | 15.0 | 32.1 | . | . | 32.2
Nc1ccccc1NC(=O)c1ccccc1 | 3.93* | 1 | -11.2 | 24.9 | 43.8 | -3.6 | .
CCn1c(/C=C/c2ccccc2)nc2ccccc21 | 6.99* | 0.1 | 72.3* | 66.0* | 204.8* | 87.2* | 67.6*
O=C(Nc1ccc2c(c1)nc1n2CCSC1)c1ccco1 | 2.82 | 0.1 | 72.0* | 59.5* | 110.2 | 86.7* | 58.5*
COCCCNC1=C(Cl)C(=O)c2ccccc2C1=O | . | . | 11.8 | 6.7 | . | . | .
O=C(O)/C=C/c1ccc([N+](=O)[O-])o1 | 1.18 | 1.1 | -4.3 | 8.6 | -18.0 | -5.3 | .
Cc1ccc2nc(NC(=O)c3ccccn3)sc2c1 | 1.24 | 0 | 90.7* | 90.9* | -22.1 | 95.3* | 88.8*
NC(=O)c1ccsc1NC(=O)c1ccc2c(c1)CCCC2 | 8.23* | 0.1 | 85.3* | 78.3* | 180.3* | 90.8* | 75.6*
C/C(=N\NC(=O)c1ccccc1-n1cccc1)C1CC1 | 1.13 | 1 | 13.6 | 23.0 | -0.7 | 4.1 | .
O=C(Nc1nc2ccccc2[nH]1)c1cccc(Cl)c1 | . | . | 41.7 | . | . | . | .
COc1cc2[nH]c(=O)c(C(=O)NCc3ccc(C)cc3)c(O)c2cc1OC | . | . | -8.2 | . | . | . | .
c1ccc(-c2nc3ccccc3[nH]2)cc1 | . | . | 25.4 | . | . | . | .
C(=C\c1nc2ccccc2[nH]1)/c1ccccc1 | 3.08 | 0.1 | 85.6* | 87.5* | 191.6* | 94.1* | 87.9*
COC(=O)c1ccc(OCC(=O)c2ccc(O)cc2O)cc1 | 1.66 | 0.3 | 35.0 | 37.2 | 10.3 | 65.4* | 35.5
CCOc1cc(/C=N\NC(=O)CC(=O)NCCc2ccccc2)ccc1O | 1.15 | 1.1 | 2.8 | 8.2 | -28.5 | -6.0 | .
